Tests used:
[1] = molecular target: T1, Dual specificity protein phosphatase 6 (Rattus norvegicus, UniProt Q64346); test: Inhibition of histidine-tagged rat recombinant MKP3 catalytic domain expressed in Escherichia coli BL21(DE3)
T1 sequence (Q64346 whole entry): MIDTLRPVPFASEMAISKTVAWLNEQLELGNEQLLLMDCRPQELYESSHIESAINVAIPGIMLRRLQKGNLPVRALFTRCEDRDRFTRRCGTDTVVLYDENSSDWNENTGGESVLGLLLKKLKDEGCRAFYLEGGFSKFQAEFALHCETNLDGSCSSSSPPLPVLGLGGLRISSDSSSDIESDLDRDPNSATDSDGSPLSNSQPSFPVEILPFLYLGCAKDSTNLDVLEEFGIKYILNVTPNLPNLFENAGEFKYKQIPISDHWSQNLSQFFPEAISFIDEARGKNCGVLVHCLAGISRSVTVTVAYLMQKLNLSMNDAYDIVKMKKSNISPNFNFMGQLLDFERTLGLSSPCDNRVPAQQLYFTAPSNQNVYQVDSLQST
Procedure, shortened: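 Recombinant MKP-3 was expressed from a bacterial plasmid. Phosphatase activity was read from O-methyl fluorescein phosphate hydrolysis in a 25 μL final mixture, incubated 20 or 60 min at ambient temperature. Product fluorescence was read at excitation 485 nm and emission 530 nm. IC50 came from at least six inhibitor concentrations.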

[2] = molecular target: T2, Dual specificity protein phosphatase 1 (Mus musculus, UniProt P28563); test: Inhibition of histidine-tagged mouse MKP1 catalytic domain expressed in […]
T2 sequence (P28563 whole entry): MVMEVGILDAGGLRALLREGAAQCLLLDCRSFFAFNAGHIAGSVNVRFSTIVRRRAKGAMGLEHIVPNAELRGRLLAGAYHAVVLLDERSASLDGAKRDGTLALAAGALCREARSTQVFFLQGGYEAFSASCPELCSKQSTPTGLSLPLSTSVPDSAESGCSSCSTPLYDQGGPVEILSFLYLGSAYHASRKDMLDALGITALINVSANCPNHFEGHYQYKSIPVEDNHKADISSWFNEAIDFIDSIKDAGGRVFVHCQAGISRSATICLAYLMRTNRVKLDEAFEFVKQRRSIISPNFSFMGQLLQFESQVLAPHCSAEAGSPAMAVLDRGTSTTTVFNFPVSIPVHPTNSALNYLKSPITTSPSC

[3] = molecular target: T3, M-phase inducer phosphatase 2 (Homo sapiens, UniProt P30305); test: Inhibition of histidine-tagged human recombinant Cdc25B catalytic domain expressed in Escherichia coli
T3 sequence (P30305 whole entry): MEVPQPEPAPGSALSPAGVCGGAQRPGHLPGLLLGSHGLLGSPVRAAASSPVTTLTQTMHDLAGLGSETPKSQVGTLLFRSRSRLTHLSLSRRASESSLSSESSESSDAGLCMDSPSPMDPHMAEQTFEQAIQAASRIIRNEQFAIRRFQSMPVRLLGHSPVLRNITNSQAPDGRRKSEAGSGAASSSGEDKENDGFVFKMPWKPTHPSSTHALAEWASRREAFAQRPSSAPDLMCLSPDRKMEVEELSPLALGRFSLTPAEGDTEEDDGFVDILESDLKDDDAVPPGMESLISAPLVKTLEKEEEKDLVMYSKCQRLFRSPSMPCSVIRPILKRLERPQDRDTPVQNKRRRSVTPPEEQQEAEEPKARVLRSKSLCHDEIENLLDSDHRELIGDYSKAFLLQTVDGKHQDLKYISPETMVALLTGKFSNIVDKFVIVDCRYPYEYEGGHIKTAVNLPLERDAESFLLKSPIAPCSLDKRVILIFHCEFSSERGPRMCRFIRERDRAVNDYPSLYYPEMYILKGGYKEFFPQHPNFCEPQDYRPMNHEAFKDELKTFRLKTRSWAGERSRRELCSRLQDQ

Measured: IC50

Cc1c(NCC=O)c(O)c2ccccc2c1O [2-(2-hydroxyethylamino)-3-methylnaphthalene-1,4-dione]
> 50 µM: [1] | [2] | [3]

O=CCNc1cc(O)c2ccccc2c1O [2-(2-hydroxyethylamino)naphthalene-1,4-dione]
> 50 µM: [1] | [2] | [3]

Source: BindingDB's records for doi:10.1016/j.bmc.2008.10.090 (Virginia Polytechnic Institute and State University, 2009)
